Assay results reported in ChEMBL document CHEMBL4680371, “Design and Structure-Activity Relationship of a Potent Furin Inhibitor Derived from Influenza Hemagglutinin” (ACS Med Chem Lett, 2021).
Where a SMILES comes first, the peptide text is derived from it. [ ]: non-standard residue; d: D form. Abu = CC[C@H](N)C(=O)O; Aib = CC(C)(N)C(=O)O

Target: Furin (Homo sapiens, UniProt P09958)
Experiment: Inhibition of recombinant soluble human furin using pyroGlu-Arg-Thr-Lys-Arg-methyl-coumaryl-7-amide as substrate measured after 1 hr
Method in brief: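 Soluble human recombinant furin was tested in a competitive kinetic assay. Ki is reported as the mean ± SD of at least two independent experiments.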

Chain of Furin (P09958 whole entry): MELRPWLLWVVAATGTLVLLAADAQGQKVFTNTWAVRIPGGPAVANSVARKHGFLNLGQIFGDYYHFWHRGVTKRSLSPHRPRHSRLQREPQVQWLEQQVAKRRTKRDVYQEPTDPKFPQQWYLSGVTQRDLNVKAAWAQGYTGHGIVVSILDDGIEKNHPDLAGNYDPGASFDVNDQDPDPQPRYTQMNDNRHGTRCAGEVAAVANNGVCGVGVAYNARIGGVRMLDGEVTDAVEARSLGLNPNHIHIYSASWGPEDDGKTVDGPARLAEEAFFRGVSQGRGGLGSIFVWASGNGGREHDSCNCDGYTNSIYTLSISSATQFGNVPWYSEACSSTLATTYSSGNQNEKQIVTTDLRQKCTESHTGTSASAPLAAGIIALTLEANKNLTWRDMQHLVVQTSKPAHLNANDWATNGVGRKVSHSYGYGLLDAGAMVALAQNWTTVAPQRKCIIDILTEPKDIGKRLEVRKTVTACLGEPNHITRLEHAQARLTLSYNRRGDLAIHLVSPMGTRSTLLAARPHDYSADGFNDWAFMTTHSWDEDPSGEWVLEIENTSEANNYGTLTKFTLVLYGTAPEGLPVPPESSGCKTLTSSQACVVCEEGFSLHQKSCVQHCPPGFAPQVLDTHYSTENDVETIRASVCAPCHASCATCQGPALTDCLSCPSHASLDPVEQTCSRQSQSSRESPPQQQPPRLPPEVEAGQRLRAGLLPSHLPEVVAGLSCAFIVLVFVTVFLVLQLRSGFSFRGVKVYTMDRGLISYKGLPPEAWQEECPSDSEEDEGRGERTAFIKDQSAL

Row | Structure (SMILES) | Ki [nM]
1 | CC(=O)N1CCC[C@H]1C(=O)N[C@@H](C)C(=O)N[C@@H](CCCNC(=N)N)C(=O)N[C@@H](CCCNC(=N)N)C(=O)N[C@@H](CCCNC(=N)N)C(=O)N[C@@H](CCCCN)C(=O)N[C@@H](CCCCN)C(=O)N[C@@H](CCCNC(=N)N)C(=O)N[C@H](C(N)=O)[C@@H](C)O | 10
2 | CC(=O)N[C@@H](CCCNC(=N)N)C(=O)N[C@@H](C)C(=O)N[C@@H](CCCNC(=N)N)C(=O)N[C@@H](CCC(=O)O)C(=O)N[C@@H](CCCNC(=N)N)C(=O)N[C@@H](CCCCN)C(=O)N[C@@H](CCCCN)C(=O)N[C@@H](CCCNC(=N)N)C(=O)N[C@H](C(N)=O)[C@@H](C)O | 55
3 | CC(=O)N[C@@H](CCCNC(=N)N)C(=O)N[C@@H](C)C(=O)N[C@@H](CCCNC(=N)N)C(=O)N[C@@H](C)C(=O)N[C@@H](CCCNC(=N)N)C(=O)N[C@@H](CCCCN)C(=O)N[C@@H](CCCCN)C(=O)N[C@@H](CCCNC(=N)N)C(=O)N[C@H](C(N)=O)[C@@H](C)O | 11
4 | CC(=O)N[C@@H](CCCNC(=N)N)C(=O)N[C@@H](C)C(=O)N1CCC[C@H]1C(=O)N[C@@H](CCCNC(=N)N)C(=O)N[C@@H](CCCNC(=N)N)C(=O)N[C@@H](CCCCN)C(=O)N[C@@H](CCCCN)C(=O)N[C@@H](CCCNC(=N)N)C(=O)N[C@H](C(N)=O)[C@@H](C)O | 21
5 | CC(=O)N[C@@H](C)C(=O)N[C@@H](C)C(=O)N[C@@H](CCCNC(=N)N)C(=O)N[C@@H](CCCNC(=N)N)C(=O)N[C@@H](CCCNC(=N)N)C(=O)N[C@@H](CCCCN)C(=O)N[C@@H](CCCCN)C(=O)N[C@@H](CCCNC(=N)N)C(=O)N[C@H](C(N)=O)[C@@H](C)O | 11
6 | CC(=O)N[C@@H](CCCNC(=N)N)C(=O)N[C@@H](C)C(=O)N[C@@H](Cc1c[nH]cn1)C(=O)N[C@@H](CCCNC(=N)N)C(=O)N[C@@H](CCCNC(=N)N)C(=O)N[C@@H](CCCCN)C(=O)N[C@@H](CCCCN)C(=O)N[C@@H](CCCNC(=N)N)C(=O)N[C@H](C(N)=O)[C@@H](C)O | 25
7 | CC(=O)N[C@@H](CCCNC(=N)N)C(=O)N[C@@H](CO)C(=O)N[C@@H](CCCNC(=N)N)C(=O)N[C@@H](CCCNC(=N)N)C(=O)N[C@@H](CCCNC(=N)N)C(=O)N[C@@H](CCCCN)C(=O)N[C@@H](CCCCN)C(=O)N[C@@H](CCCNC(=N)N)C(=O)N[C@H](C(N)=O)[C@@H](C)O | 15
8 | CC[C@H](NC(C)=O)C(=O)N[C@@H](C)C(=O)N[C@@H](CCCNC(=N)N)C(=O)N[C@H](C(=O)N[C@@H](CCCNC(=N)N)C(=O)N[C@@H](CCCCN)C(=O)N[C@@H](CCCCN)C(=O)N[C@@H](CCCNC(=N)N)C(=O)N[C@H](C(N)=O)[C@@H](C)O)[C@@H](C)CC (Ac-[Abu]ARIRKKRT-NH2) | 6
9 | CC(=O)N[C@@H](Cc1ccc(O)cc1)C(=O)N[C@@H](C)C(=O)N[C@@H](CCCNC(=N)N)C(=O)N[C@@H](CCCNC(=N)N)C(=O)N[C@@H](CCCNC(=N)N)C(=O)N[C@@H](CCCCN)C(=O)N[C@@H](CCCCN)C(=O)N[C@@H](CCCNC(=N)N)C(=O)N[C@H](C(N)=O)[C@@H](C)O | 18
10 | CC[C@H](C)[C@H](NC(=O)[C@H](CCCNC(=N)N)NC(=O)[C@H](C)NC(=O)C(C)(C)NC(C)=O)C(=O)N[C@@H](CCCNC(=N)N)C(=O)N[C@@H](CCCCN)C(=O)N[C@@H](CCCCN)C(=O)N[C@@H](CCCNC(=N)N)C(=O)N[C@H](C(N)=O)[C@@H](C)O (Ac-[Aib]ARIRKKRT-NH2) | 13
11 | CC(=O)N[C@@H](CCCNC(=N)N)C(=O)N[C@@H](C)C(=O)N[C@@H](CCCNC(=N)N)C(=O)N[C@@H](CC(=O)O)C(=O)N[C@@H](CCCNC(=N)N)C(=O)N[C@@H](CCCCN)C(=O)N[C@@H](CCCCN)C(=O)N[C@@H](CCCNC(=N)N)C(=O)N[C@H](C(N)=O)[C@@H](C)O | 130
12 | CC(=O)N[C@@H](CC(C)C)C(=O)N[C@@H](C)C(=O)N[C@@H](CCCNC(=N)N)C(=O)N[C@@H](CCCNC(=N)N)C(=O)N[C@@H](CCCNC(=N)N)C(=O)N[C@@H](CCCCN)C(=O)N[C@@H](CCCCN)C(=O)N[C@@H](CCCNC(=N)N)C(=O)N[C@H](C(N)=O)[C@@H](C)O | 12
13 | CC(=O)N[C@@H](CCCNC(=N)N)C(=O)N[C@@H](C)C(=O)N[C@@H](CCCCN)C(=O)N[C@@H](CCCNC(=N)N)C(=O)N[C@@H](CCCNC(=N)N)C(=O)N[C@@H](CCCCN)C(=O)N[C@@H](CCCCN)C(=O)N[C@@H](CCCNC(=N)N)C(=O)N[C@H](C(N)=O)[C@@H](C)O | 15
14 | CC(=O)N[C@@H](CCCNC(=N)N)C(=O)N[C@@H](C)C(=O)N[C@@H](CCCNC(=N)N)C(=O)N[C@@H](CCC(N)=O)C(=O)N[C@@H](CCCNC(=N)N)C(=O)N[C@@H](CCCCN)C(=O)N[C@@H](CCCCN)C(=O)N[C@@H](CCCNC(=N)N)C(=O)N[C@H](C(N)=O)[C@@H](C)O | 19
15 | CSCC[C@H](NC(=O)[C@H](C)NC(=O)[C@H](CCCNC(=N)N)NC(C)=O)C(=O)N[C@@H](CCCNC(=N)N)C(=O)N[C@@H](CCCNC(=N)N)C(=O)N[C@@H](CCCCN)C(=O)N[C@@H](CCCCN)C(=O)N[C@@H](CCCNC(=N)N)C(=O)N[C@H](C(N)=O)[C@@H](C)O | 31
16 | CC(=O)N[C@@H](CCCNC(=N)N)C(=O)N[C@@H](C)C(=O)N[C@@H](CCCNC(=N)N)C(=O)N[C@H](C(=O)N[C@@H](CCCNC(=N)N)C(=O)N[C@@H](CCCCN)C(=O)N[C@@H](CCCCN)C(=O)N[C@@H](CCCNC(=N)N)C(=O)N[C@H](C(N)=O)[C@@H](C)O)C(C)(C)C | 16

Row | Structure (SMILES) | Ki [nM]
17 | CC(=O)N[C@@H](C)C(=O)N[C@@H](Cc1c[nH]c2ccccc12)C(=O)N[C@@H](CCCNC(=N)N)C(=O)N[C@@H](CCCNC(=N)N)C(=O)N[C@@H](CCCNC(=N)N)C(=O)N[C@@H](CCCCN)C(=O)N[C@@H](CCCCN)C(=O)N[C@@H](CCCNC(=N)N)C(=O)N[C@H](C(N)=O)[C@@H](C)O (Ac-AWRRRKKRT-NH2) | 30
18 | CC(=O)N1CCC[C@@H]1C(=O)N[C@@H](C)C(=O)N[C@@H](CCCNC(=N)N)C(=O)N[C@@H](CCCNC(=N)N)C(=O)N[C@@H](CCCNC(=N)N)C(=O)N[C@@H](CCCCN)C(=O)N[C@@H](CCCCN)C(=O)N[C@@H](CCCNC(=N)N)C(=O)N[C@H](C(N)=O)[C@@H](C)O | 13
19 | CC[C@H](NC(=O)[C@H](CCCNC(=N)N)NC(=O)[C@H](C)NC(=O)[C@H](CCCNC(=N)N)NC(C)=O)C(=O)N[C@@H](CCCNC(=N)N)C(=O)N[C@@H](CCCCN)C(=O)N[C@@H](CCCCN)C(=O)N[C@@H](CCCNC(=N)N)C(=O)N[C@H](C(N)=O)[C@@H](C)O | 11
20 | CC(=O)N[C@@H](CCCNC(=N)N)C(=O)N[C@@H](C)C(=O)N[C@H](C(=O)N[C@@H](CCCNC(=N)N)C(=O)N[C@@H](CCCNC(=N)N)C(=O)N[C@@H](CCCCN)C(=O)N[C@@H](CCCCN)C(=O)N[C@@H](CCCNC(=N)N)C(=O)N[C@H](C(N)=O)[C@@H](C)O)C(C)C | 21
21 | CC(=O)N[C@@H](CCCNC(=N)N)C(=O)N[C@@H](CC(C)C)C(=O)N[C@@H](CCCNC(=N)N)C(=O)N[C@@H](CCCNC(=N)N)C(=O)N[C@@H](CCCNC(=N)N)C(=O)N[C@@H](CCCCN)C(=O)N[C@@H](CCCCN)C(=O)N[C@@H](CCCNC(=N)N)C(=O)N[C@H](C(N)=O)[C@@H](C)O | 23
22 | CC(=O)N[C@@H](CCCNC(=N)N)C(=O)N[C@@H](C)C(=O)N[C@@H](Cc1ccc(O)cc1)C(=O)N[C@@H](CCCNC(=N)N)C(=O)N[C@@H](CCCNC(=N)N)C(=O)N[C@@H](CCCCN)C(=O)N[C@@H](CCCCN)C(=O)N[C@@H](CCCNC(=N)N)C(=O)N[C@H](C(N)=O)[C@@H](C)O | 48
23 | CC[C@H](C)[C@H](NC(=O)[C@H](CCCNC(=N)N)NC(=O)[C@H](C)NC(=O)[C@@H](NC(C)=O)C(C)C)C(=O)N[C@@H](CCCNC(=N)N)C(=O)N[C@@H](CCCCN)C(=O)N[C@@H](CCCCN)C(=O)N[C@@H](CCCNC(=N)N)C(=O)N[C@H](C(N)=O)[C@@H](C)O (Ac-VARIRKKRT-NH2) | 10
24 | CC(=O)N[C@@H](CCCNC(=N)N)C(=O)N[C@@H](C)C(=O)N[C@@H](C)C(=O)N[C@@H](CCCNC(=N)N)C(=O)N[C@@H](CCCNC(=N)N)C(=O)N[C@@H](CCCCN)C(=O)N[C@@H](CCCCN)C(=O)N[C@@H](CCCNC(=N)N)C(=O)N[C@H](C(N)=O)[C@@H](C)O | 23
25 | CC[C@H](C)[C@H](NC(=O)[C@H](CCCNC(=N)N)NC(=O)[C@H](C)NC(=O)CNC(C)=O)C(=O)N[C@@H](CCCNC(=N)N)C(=O)N[C@@H](CCCCN)C(=O)N[C@@H](CCCCN)C(=O)N[C@@H](CCCNC(=N)N)C(=O)N[C@H](C(N)=O)[C@@H](C)O (Ac-GARIRKKRT-NH2) | 9
26 | CC(=O)N[C@@H](CCCNC(=N)N)C(=O)N[C@@H](C)C(=O)N[C@@H](CC(=O)O)C(=O)N[C@@H](CCCNC(=N)N)C(=O)N[C@@H](CCCNC(=N)N)C(=O)N[C@@H](CCCCN)C(=O)N[C@@H](CCCCN)C(=O)N[C@@H](CCCNC(=N)N)C(=O)N[C@H](C(N)=O)[C@@H](C)O | 270
27 | CC(=O)N[C@@H](CCCNC(=N)N)C(=O)N1CCC[C@H]1C(=O)N[C@@H](CCCNC(=N)N)C(=O)N[C@@H](CCCNC(=N)N)C(=O)N[C@@H](CCCNC(=N)N)C(=O)N[C@@H](CCCCN)C(=O)N[C@@H](CCCCN)C(=O)N[C@@H](CCCNC(=N)N)C(=O)N[C@H](C(N)=O)[C@@H](C)O | 17
28 | CC(=O)N[C@@H](CCCNC(=N)N)C(=O)N[C@@H](Cc1c[nH]cn1)C(=O)N[C@@H](CCCNC(=N)N)C(=O)N[C@@H](CCCNC(=N)N)C(=O)N[C@@H](CCCNC(=N)N)C(=O)N[C@@H](CCCCN)C(=O)N[C@@H](CCCCN)C(=O)N[C@@H](CCCNC(=N)N)C(=O)N[C@H](C(N)=O)[C@@H](C)O | 21
29 | CSCC[C@H](NC(C)=O)C(=O)N[C@@H](C)C(=O)N[C@@H](CCCNC(=N)N)C(=O)N[C@@H](CCCNC(=N)N)C(=O)N[C@@H](CCCNC(=N)N)C(=O)N[C@@H](CCCCN)C(=O)N[C@@H](CCCCN)C(=O)N[C@@H](CCCNC(=N)N)C(=O)N[C@H](C(N)=O)[C@@H](C)O | 12
30 | CC(=O)N[C@@H](CCCNC(=N)N)C(=O)N[C@H](C(=O)N[C@@H](CCCNC(=N)N)C(=O)N[C@@H](CCCNC(=N)N)C(=O)N[C@@H](CCCNC(=N)N)C(=O)N[C@@H](CCCCN)C(=O)N[C@@H](CCCCN)C(=O)N[C@@H](CCCNC(=N)N)C(=O)N[C@H](C(N)=O)[C@@H](C)O)[C@@H](C)O | 16
31 | CC(=O)N[C@@H](CCCNC(=N)N)C(=O)N[C@@H](C)C(=O)NCC(=O)N[C@@H](CCCNC(=N)N)C(=O)N[C@@H](CCCNC(=N)N)C(=O)N[C@@H](CCCCN)C(=O)N[C@@H](CCCCN)C(=O)N[C@@H](CCCNC(=N)N)C(=O)N[C@H](C(N)=O)[C@@H](C)O | 35
